Source: ChEMBL document CHEMBL5096187, “Efficient Synthesis and Bioevaluation of Novel Dual Tubulin/Histone Deacetylase 3 Inhibitors as Potential Anticancer Agents” (J Med Chem, 2021)

Legend:
[1] = tested on: HCT-116; assay: Antiproliferative activity against human HCT-116 cells assessed as inhibition of cell viability measured for 48 hrs by microplate reader based MTT assay; type: functional; details: HCT-116, 48 h
Outline: (§1)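 Cells grown in RPMI-1640 with 10% FBS and seeded at 5000 cells/well. After overnight attachment, compound was added in medium with 0.1% DMSO for 48 h at 37 °C. Read-out was MTT for HCT-116, B16-F10 and A549, and CCK-8 for Jurkat (0.5 mg/mL, 4 h), with absorbance at 570 nm. IC50 from nonlinear regression; at least three independent experiments.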

[2] = tested on: B16-F10; assay: Antiproliferative activity against mouse B16-F10 cells assessed as inhibition of cell viability measured for 48 hrs by microplate reader based MTT assay; type: functional; details: B16-F10, 48 h; outline: as §1
[3] = tested on: Jurkat; assay: Antiproliferative activity against human Jurkat cells assessed as inhibition of cell viability measured for 48 hrs by microplate reader based CCK-8 assay; type: functional
[4] = tested on: A549; assay: Antiproliferative activity against human A549 cells assessed as inhibition of cell viability measured for 48 hrs by microplate reader based CCK-8 assay; type: functional; details: A549, 48 h
[5] = Antiproliferative activity against human YCC-11 cells assessed as inhibition of cell viability; type: functional, cell-based
[6] = Antiproliferative activity against human YCC3/7 cells assessed as inhibition of cell viability; type: functional, cell-based
[7] = target: T1, Protein deacetylase HDAC6 (Homo sapiens) (UniProt Q9UBN7); assay: Inhibition of recombinant HDAC6 (unknown origin) at 1 uM relative to control
T1 sequence (whole entry): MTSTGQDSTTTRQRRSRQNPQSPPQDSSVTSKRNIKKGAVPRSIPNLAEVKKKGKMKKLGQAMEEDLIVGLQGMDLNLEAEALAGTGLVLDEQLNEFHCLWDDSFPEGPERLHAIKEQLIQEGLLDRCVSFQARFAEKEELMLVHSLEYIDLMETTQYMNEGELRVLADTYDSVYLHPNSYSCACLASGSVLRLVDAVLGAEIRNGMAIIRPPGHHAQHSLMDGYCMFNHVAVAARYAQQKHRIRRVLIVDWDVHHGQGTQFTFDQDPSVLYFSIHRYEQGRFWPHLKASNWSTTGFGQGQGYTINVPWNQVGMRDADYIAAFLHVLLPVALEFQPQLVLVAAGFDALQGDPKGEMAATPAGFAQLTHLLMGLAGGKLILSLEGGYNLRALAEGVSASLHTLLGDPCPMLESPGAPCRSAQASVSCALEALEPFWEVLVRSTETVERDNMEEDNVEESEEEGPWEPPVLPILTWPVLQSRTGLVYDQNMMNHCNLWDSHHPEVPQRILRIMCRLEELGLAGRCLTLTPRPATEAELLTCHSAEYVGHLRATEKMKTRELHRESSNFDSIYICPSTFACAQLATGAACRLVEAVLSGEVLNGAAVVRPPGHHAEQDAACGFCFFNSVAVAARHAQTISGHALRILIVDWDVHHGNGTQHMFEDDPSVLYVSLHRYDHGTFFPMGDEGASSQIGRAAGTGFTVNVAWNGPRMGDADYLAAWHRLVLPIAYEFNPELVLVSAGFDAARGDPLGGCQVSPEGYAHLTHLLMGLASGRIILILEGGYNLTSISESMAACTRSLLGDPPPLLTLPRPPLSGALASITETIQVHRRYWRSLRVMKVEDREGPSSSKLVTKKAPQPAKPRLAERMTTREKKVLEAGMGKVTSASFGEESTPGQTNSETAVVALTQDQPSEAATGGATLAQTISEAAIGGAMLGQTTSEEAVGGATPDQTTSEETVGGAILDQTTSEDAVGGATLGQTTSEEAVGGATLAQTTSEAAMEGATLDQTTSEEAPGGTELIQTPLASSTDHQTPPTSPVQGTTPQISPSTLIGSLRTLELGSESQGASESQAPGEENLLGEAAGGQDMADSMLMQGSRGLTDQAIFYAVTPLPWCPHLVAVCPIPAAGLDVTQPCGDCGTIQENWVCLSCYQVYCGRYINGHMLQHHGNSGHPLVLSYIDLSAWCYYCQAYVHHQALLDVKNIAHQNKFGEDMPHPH
Outline: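 Single-point test at 1 μM against recombinant HDAC6 (15 ng/well) in 25 mM Tris pH 8.0, 1 mM MgCl₂, 0.1 mg/mL BSA, 137 mM NaCl, 2.7 mM KCl. Compound preincubated 5 min at room temperature, then Ac-Leu-Gly-Lys(Ac)-AMC 10 μM, 30 min at 37 °C. Trypsin/TSA developer 30 min. Fluorescence read at ex 350−360/em 450−460 nm.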

[8] = target: Histone deacetylase 1 (Homo sapiens, UniProt Q13547); assay: Inhibition of full length recombinant human HDAC1 (1 to 482 residues) expressed in Baculovirus system using Ac-Leu-Gly-Lys (Ac)-AMC as substrate pretreated for 5 mins followed by substrate addition and measured after 30 mins
[9] = target: Histone deacetylase 3 (Homo sapiens, UniProt O15379); assay: Inhibition of recombinant HDAC3 (unknown origin) using Ac-Leu-Gly-Lys (Ac)-AMC as substrate pretreated for 5 mins followed by substrate addition and measured after 30 mins
[10] = target: T2, Protein deacetylase HDAC6 (Homo sapiens, UniProt Q9UBN7); assay: Inhibition of full length N-terminal GST-tagged human recombinant HDAC6 (1 to 1215 residues) expressed in Baculovirus infected Sf9 cells using Ac-Leu-Gly-Lys (Ac)-AMC as substrate pretreated for 5 mins followed by substrate addition and measured after 30 mins
T2 sequence (Q9UBN7 whole entry): T1 sequence (whole entry)
Outline: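 HDAC6 at 15 ng/well in Tris buffer pH 8.0 with MgCl2, BSA, NaCl and KCl. Ten 3-fold dilutions preincubated 5 min at room temperature, then 10 μM Ac-Leu-Gly-Lys(Ac)-AMC for 30 min at 37 °C. IC50 by normalized dose–response nonlinear fit; performed at least three times.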

[11] = target: T3, Histone deacetylase 8 (Homo sapiens, UniProt Q9BY41); assay: Inhibition of full length C-terminal his-tagged human recombinant HDAC8 ([…]) expressed in baculovirus in Sf9 insect cells using Ac-Leu-Gly-Lys (Tfa)-AMC as substrate pretreated for 5 mins followed by substrate addition and measured after 30 mins
T3 sequence (Q9BY41 whole entry): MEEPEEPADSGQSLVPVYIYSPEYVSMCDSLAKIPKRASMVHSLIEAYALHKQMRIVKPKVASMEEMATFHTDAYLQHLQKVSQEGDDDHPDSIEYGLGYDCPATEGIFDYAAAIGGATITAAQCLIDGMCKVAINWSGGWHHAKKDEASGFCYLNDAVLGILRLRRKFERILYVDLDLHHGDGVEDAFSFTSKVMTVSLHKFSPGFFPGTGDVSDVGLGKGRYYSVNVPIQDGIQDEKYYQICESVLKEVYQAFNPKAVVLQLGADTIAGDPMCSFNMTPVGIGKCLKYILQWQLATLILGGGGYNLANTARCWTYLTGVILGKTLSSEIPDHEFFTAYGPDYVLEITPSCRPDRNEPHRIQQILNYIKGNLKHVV

[12] = target: Tubulin (Sus scrofa) (UniProt P02554+P02550); assay: Inhibition of pig brain tubulin polymerization at 10 uM measured after 20 mins by spectrometric method relative to control
Outline: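 Pig brain tubulin was purified by three assembly/disassembly cycles and then phosphocellulose chromatography. Compound at 10 μM in PEM buffer with 1 mM GTP and 5% glycerol at 37 °C. Polymerization followed at 340 nm; inhibition taken at 20 min versus vehicle control.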

[13] = target: T4, Histone deacetylase 7 (Homo sapiens, UniProt Q8WUI4); assay: Inhibition of full length N-terminal GST-tagged human recombinant HDAC7 (501 to 952 residues) expressed in Baculovirus system using Ac-Leu-Gly-Lys (Ac)-AMC as substrate pretreated for 5 mins followed by substrate addition and measured after 30 mins
T4 sequence (Q8WUI4 whole entry): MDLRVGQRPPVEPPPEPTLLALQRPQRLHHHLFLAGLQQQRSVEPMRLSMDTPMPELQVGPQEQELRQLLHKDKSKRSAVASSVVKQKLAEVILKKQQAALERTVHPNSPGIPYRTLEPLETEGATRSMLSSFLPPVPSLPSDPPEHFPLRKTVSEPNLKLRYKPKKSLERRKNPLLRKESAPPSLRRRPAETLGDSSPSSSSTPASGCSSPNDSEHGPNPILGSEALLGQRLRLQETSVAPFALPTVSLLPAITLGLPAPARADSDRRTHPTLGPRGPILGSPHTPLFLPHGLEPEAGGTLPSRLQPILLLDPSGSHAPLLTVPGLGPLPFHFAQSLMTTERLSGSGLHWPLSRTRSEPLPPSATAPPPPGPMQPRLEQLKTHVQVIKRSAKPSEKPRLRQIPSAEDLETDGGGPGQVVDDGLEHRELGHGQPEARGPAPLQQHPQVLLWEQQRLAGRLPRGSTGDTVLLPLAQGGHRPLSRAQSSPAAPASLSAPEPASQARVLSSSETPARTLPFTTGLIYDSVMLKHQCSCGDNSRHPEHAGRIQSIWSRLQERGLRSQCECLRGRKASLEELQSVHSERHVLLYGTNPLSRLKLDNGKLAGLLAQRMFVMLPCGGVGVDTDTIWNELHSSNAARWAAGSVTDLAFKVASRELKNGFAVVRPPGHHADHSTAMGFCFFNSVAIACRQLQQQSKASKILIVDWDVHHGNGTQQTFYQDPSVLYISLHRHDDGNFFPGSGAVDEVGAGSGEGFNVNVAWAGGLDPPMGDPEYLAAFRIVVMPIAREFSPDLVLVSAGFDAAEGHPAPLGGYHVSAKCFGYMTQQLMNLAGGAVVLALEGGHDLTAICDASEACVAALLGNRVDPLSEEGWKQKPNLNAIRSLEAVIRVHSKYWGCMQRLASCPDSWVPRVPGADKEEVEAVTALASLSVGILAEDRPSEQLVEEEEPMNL

Sequence of Tubulin (Sus scrofa) (P02550 whole entry, looked up): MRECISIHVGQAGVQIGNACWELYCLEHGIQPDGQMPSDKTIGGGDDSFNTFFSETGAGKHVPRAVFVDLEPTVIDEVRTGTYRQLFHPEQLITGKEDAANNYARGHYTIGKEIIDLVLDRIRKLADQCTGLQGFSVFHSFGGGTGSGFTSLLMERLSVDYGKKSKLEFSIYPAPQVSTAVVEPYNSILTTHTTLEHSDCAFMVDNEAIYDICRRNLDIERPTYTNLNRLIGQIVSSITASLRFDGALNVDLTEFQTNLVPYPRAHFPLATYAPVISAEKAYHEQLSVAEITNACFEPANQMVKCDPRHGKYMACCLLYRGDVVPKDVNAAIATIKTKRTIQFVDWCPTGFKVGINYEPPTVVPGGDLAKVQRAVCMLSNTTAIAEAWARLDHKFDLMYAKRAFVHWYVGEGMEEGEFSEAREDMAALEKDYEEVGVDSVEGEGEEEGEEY
Sequence of Tubulin (Sus scrofa) (P02554 whole entry, looked up): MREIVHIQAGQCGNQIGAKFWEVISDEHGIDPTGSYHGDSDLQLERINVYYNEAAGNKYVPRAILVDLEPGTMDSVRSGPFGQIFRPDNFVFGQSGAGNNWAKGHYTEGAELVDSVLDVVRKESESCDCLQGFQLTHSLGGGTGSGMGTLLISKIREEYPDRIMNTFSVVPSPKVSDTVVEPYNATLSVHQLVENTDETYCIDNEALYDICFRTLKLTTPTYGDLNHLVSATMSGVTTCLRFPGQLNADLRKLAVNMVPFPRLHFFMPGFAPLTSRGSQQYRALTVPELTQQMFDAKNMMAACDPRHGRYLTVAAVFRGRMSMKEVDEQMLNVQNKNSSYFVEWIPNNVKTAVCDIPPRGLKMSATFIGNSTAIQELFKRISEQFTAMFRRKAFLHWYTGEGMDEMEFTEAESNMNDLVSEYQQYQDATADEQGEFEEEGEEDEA
Sequence of Histone deacetylase 1 (Q13547 whole entry, the tested form may be a part): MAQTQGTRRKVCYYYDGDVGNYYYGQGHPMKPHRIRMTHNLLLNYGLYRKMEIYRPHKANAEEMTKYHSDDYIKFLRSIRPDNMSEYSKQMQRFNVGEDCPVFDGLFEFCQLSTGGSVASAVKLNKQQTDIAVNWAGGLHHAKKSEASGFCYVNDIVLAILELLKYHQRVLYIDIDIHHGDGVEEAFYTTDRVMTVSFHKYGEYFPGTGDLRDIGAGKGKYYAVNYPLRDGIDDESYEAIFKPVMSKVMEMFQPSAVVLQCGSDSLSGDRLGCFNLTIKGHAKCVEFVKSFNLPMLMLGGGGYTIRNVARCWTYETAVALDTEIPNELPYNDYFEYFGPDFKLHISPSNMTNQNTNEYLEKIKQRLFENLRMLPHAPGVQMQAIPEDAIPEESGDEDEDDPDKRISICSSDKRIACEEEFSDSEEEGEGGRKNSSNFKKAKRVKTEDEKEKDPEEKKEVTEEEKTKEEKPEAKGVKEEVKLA
Sequence of Histone deacetylase 3 (O15379 whole entry, the tested form may be a part): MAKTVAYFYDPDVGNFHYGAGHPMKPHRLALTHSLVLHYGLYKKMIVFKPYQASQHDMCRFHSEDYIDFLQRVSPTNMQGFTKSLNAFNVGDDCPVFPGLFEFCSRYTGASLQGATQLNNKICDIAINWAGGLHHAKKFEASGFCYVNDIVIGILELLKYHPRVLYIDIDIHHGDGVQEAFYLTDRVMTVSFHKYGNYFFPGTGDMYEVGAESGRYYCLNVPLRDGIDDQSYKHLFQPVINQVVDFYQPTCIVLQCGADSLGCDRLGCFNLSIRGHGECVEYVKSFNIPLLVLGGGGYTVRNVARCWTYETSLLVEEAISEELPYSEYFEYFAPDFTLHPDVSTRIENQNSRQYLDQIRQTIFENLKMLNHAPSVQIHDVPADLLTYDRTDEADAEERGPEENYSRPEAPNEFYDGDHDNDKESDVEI

SMILES	IC50 [1]	IC50 [2]	IC50 [3]	IC50 [4]	IC50 [5]	IC50 [6]	inhibition [7]	IC50 [8]	IC50 [9]	IC50 [10]	IC50 [11]	inhibition [12]	IC50 [13]
COc1cc(C(=O)c2csc(-c3ccc(OCCCC(=O)NO)cc3)n2)cc(OC)c1OC	100 nM	3830 nM	530 nM	1930 nM	920 nM	1280 nM	> 50%	6270 nM	9560 nM	1150 nM	8840 nM	39%	
COc1cc(C(=O)c2csc(-c3ccc(NC(=O)/C=C/C(=O)Nc4ccccc4N)cc3)n2)cc(OC)c1OC	870 nM	3950 nM	260 nM	2980 nM				14400 nM	3960 nM	30200 nM	800 nM	67%	43000 nM
COc1cc(C(=O)c2csc(-c3ccc(/C=C/C(=O)NO)cc3)n2)cc(OC)c1OC	100 nM	1380 nM	20 nM	750 nM	4090 nM	6140 nM	> 50%	8490 nM	19100 nM	1590 nM	2710 nM	47%	
